Rows were chosen to be rich in hits. Some 3.1% of all compounds tested hit in one or more screens of this group.
rCAG RNA binder – r(CAG) repeat RNA binding. TO-PRO-1 dye displacement fluorescence. inhibition, % at 3 µM. actives 1.3% (n = 370,000). AID 651821;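 active = inhibition above the plate cutoff, the mean of all test compounds on that plate plus 3 SD, cut at about 35% in these data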;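 also: higher means more dye released from RNA so lower well fluorescence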
LEDGF integ inh – blocks HIV-1 LEDGF/p75-dependent DNA integration | TR-FRET IN-LEDGF/p75 DNA integration, Eu/Cy5 | inhibition, % at 3.7 µM | actives 0.64% (n = 370,000) | AID 743269;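 active = inhibition above the screen-wide mean plus 3 SD, cut at about 13% in these data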;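 also: signal is the Cy5 over europium emission ratio at 671 and 618 nm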
ATG4B inhibitor – inhibitors of human ATG4B cysteine protease. Q9Y4P1. ATG4B cleavage of LC3-PLA2, NBD-HPC fluorescence, 1 h. actives 0.51% (n = 340,000). inhibition, % at 8.33 µM; in the data active = inhibition above about 40%
MBD2 DNA inh – inhibitors of human MBD2 binding to methylated oligonucleotide; actives 0.31% (n = 370,000); AID 686964; Q9UBB5; inhibition, % at 4.4 µM; TR-FRET; in the data active = inhibition above about 13%
Target sequence (Q9UBB5 whole entry, looked up): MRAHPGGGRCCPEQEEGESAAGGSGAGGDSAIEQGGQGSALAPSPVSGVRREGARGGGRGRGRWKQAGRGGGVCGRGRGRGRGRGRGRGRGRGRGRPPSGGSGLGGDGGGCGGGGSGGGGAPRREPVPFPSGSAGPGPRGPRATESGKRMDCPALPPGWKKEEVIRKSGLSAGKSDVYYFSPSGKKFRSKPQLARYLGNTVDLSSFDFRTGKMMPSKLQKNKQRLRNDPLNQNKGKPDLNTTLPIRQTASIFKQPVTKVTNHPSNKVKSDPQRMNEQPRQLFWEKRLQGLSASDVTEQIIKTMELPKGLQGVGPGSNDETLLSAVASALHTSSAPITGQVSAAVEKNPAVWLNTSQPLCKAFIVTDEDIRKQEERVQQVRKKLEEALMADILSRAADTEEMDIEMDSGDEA
CSN deneddyl inh – blocks human CSN-mediated cullin deneddylation. inhibition, % at 12.5 µM. Purified CSN, SCF-Nedd8-OG deneddylation, fluorescence polarization. Q92905. actives 0.38% (n = 360,000);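 active = pattern-corrected inhibition above about 35%, with an unprinted fluorescence ratio check between 0.5 and 1.5, limit read from the data, passing the limit was not always enough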
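Assay system: purified human Csn5 enzyme expressed in HEK293T cells; Input: 0.24 nM Csn5 enzyme, final concentration; Reagent: 10 nM SCFSkp2-Nedd8OG; Compound dosing: 12.5 µM single point; Times: reaction 90 min, room temperature; Technique: fluorescence polarization readout.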
UHRF1 binding – human UHRF1 methylated DNA binding inhibitors | AID 687016 | inhibition, % at 4.4 µM | actives 0.75% (n = 370,000) | UHRF1 binding to methylated oligo, TR-FRET | Q96T88; in the data active = inhibition above about 21%;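 also: UHRF1 SRA domain binding a hemimethylated CpG hairpin DNA probe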
IN multimer up – HIV-1 integrase multimerization activation, counter-screen. activation, % at 7.7 µM. actives 17% (n = 2,000). shares compounds with LEDGF integ inh. TR-FRET HIV-1 integrase multimerization, biochemical. AID 1053131; in the data active = activation above about 8.9%
TRFRET interf – counter-screen for LEDGF/p75 integration inhibitors: TR-FRET optical interference; TR-FRET optical interference counterscreen, HIV-1 IN multimerization; shares compounds with LEDGF integ inh; inhibition, % at 7.7 µM; 2,000 tested, under 10 active;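 active = inhibition above the mean over all tested compounds plus 3 SD, which no compound reached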
LEDGF integ conf – LEDGF/p75-dependent HIV-1 integration inhibition, confirmation; actives 36% (n = 2,000); shares compounds with LEDGF integ inh; TR-FRET LEDGF/p75-dependent HIV-1 integration, biochemical; AID 1053136; inhibition, % at 3.7 µM; in the data active = inhibition above about 14%
A number is an active result; – = inactive; · = not tested or not shown.

SMILES	rCAG RNA binder	LEDGF integ inh	ATG4B inhibitor	MBD2 DNA inh	CSN deneddyl inh	UHRF1 binding	IN multimer up	TRFRET interf	LEDGF integ conf
Cc1no[n+]([O-])c1COc1cccc(/C=N/Nc2nncn2N)c1	–	58	–	–	–	–	–	–	–
COC(=O)C[C@@H]1CC[C@H]2[C@H](COc3ccc(NC(=O)c4ccc(OC)cc4)cc3C(=O)N2C)O1	–	–	·	–	·	–	·	·	·
COc1ccc(C(C[N+](=O)[O-])c2c(C)[nH]n(-c3ccccc3)c2=O)cc1 (stereo unspecified)	–	25.4	–	–	–	–	–	–	21.8
Cc1cc2c(N)cccc2nn1	–	73.5	–	–	–	44.6	–	–	78.0
COc1ccc(/C=N/N=C2/NC(=O)C(CC(=O)NC(C)C)S2)cc1 (stereo unspecified)	–	–	–	–	–	–	·	·	·
C=CCN(CC=C)C(=S)NC(=O)c1ccc(-c2ccccc2)cc1	–	23	–	–	–	–	–	–	17
COc1ccc2c(c1)CCCN2C(=O)C1CCCN(S(=O)(=O)c2cccc3cccnc23)C1 (stereo unspecified)	–	–	·	–	·	–	·	·	·
COc1ccc(/C=C/c2c([N+](=O)[O-])c(=O)n(C)c(=O)n2C)cc1OC	–	–	–	–	–	–	·	·	·
COc1cc(C(=O)Nc2nc(C)cc(C)n2)cc(OC)c1OC	–	58.9	–	–	–	–	–	–	–
NC(=O)/C(=C\c1ccc([N+](=O)[O-])o1)c1ccco1	–	22.1	·	–	–	–	–	–	27.9
C#CCOCCOCCOCCNc1nc(N2CCN(C(=O)[C@H]([C@@H](C)CC)n3cc(CCCCN)nn3)CC2)nc(N2CCN(C(=O)[C@H](CCCCN)n3cc(CCCC)nn3)CC2)n1	–	–	–	–	–	–	·	·	·
O=C(NCc1ccccc1)C(c1ccco1)N1CCN(CCN2CCOCC2)CC1 (stereo unspecified)	–	–	·	–	·	–	·	·	·
CCOC(=O)C1=NS(=O)(=O)NC(C)=C1	–	16	–	–	–	–	–	–	–
CCN(Cc1ccccc1)C(=O)C1C2C=CC3(CN(Cc4ccccc4)C(=O)C13)O2 (stereo unspecified)	–	–	·	–	·	–	·	·	·
COc1ccc(-c2csc(C(C)(O)c3cccc(OC)c3)n2)cc1 (stereo unspecified)	–	21.7	·	–	–	–	–	–	–
CCOC(=O)[C@]12CCCC=C1N(CCCOC)C(=O)[C@@H]2CC(=O)NCC1CCCCC1	–	–	·	–	·	–	·	·	·
C/C(=C\C(=O)c1cccnc1)Nc1ccc(O)cc1	–	17.1	–	–	–	–	–	–	–
COCc1cc(C)nc(OCC(=O)N/N=C/c2ccc(-c3cc([N+](=O)[O-])ccc3C)o2)c1C#N	–	–	–	–	–	–	·	·	·
O=C1OC(/C=C/c2ccc(Cl)cc2)=NC/1=C/c1ccco1	–	17	–	–	–	–	–	–	–
O=C(Nc1ccc(C(=O)O)cc1)/C(=C\c1ccco1)NC(=O)c1ccc(Br)cc1	–	14	·	–	–	–	–	–	–
CC(CCc1ccccc1)NC(=O)CN1CCc2ccccc2C1 (stereo unspecified)	–	15	–	–	–	22	–	–	–
CCCCN(c1ccccc1)S(=O)(=O)c1ccc2c(c1)CCN2C(=O)CCC(=O)O	–	–	–	–	–	–	·	·	·
O=C(Cn1cncn1)N/N=C/c1ccc(Cl)cc1	–	–	–	–	–	–	·	·	·
Oc1ccc(Br)cc1CNc1cccc2cccnc12	–	14	–	–	–	–	–	–	–
COCCNC(=O)C1Nc2ccc(OC(F)(F)F)cc2C2C=CCC12 (stereo unspecified)	–	–	–	–	–	–	·	·	·
CCCN(CC1CC1)C(=S)NC(=O)c1cc(Br)ccc1Cl	–	16.6	–	–	–	–	–	–	–
CCCCC(=O)Nc1ccc2c(c1)nc(CCN1CCN(C)CC1)n2C	–	82	–	–	–	–	–	–	–
N=c1c(C(=O)NCCc2ccccc2)cc2c(=O)n3ccccc3nc2n1Cc1ccco1	–	17.4	–	–	–	–	–	–	–

Bioassay records (PubChem)
